Results on five compounds are retold here after ChEMBL document CHEMBL1127078, “Fluorocyclopropyl quinolones. 1. Synthesis and structure-activity relationships of 1-(2-fluorocyclopropyl)-3-pyridonecarboxylic acid antibacterial agents” (J Med Chem, 1993).

The test system of data set [1] is Escherichia coli. Kind of data set: Tested for minimum inhibitory concentration against Escherichia coli NIHJ. The format is functional. In a few lines: (§1)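 Twofold broth microdilution in Mueller-Hinton broth, inoculum approximately 10^6 cfu/mL. Plates incubated 18 h at 37 °C. MIC taken as the lowest concentration preventing visible bacterial growth.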
Data set [2] relates to Enterobacter cloacae. Kind of data set: (§2) Tested for minimum inhibitory concentration against Enterobacter cloacae 03400. The format is functional. The gist of the method:
as §1

Another data set has as its system Klebsiella pneumoniae. The data set is described as follows: Tested for minimum inhibitory concentration against Klebsiella pneumoniae. In kind it is functional. The gist of the method:
as §1

Data set [3] concerns Staphylococcus aureus. Kind of data set: Tested for minimum inhibitory concentration against Staphylococcus aureus Smith. In kind it is functional. In a few lines:
as §1

The subject of data set [4] is Staphylococcus epidermidis. Kind of data set: Tested for minimum inhibitory concentration against Staphylococcus epidermidis 56556. The format is functional. The gist of the method:
as §1

Another data set relates to Proteus vulgaris. Kind of data set: Tested for minimum inhibitory concentration against Proteus vulgaris 08601. The format is functional. As to conditions: Proteus vulgaris; read-out: MIC. In a few lines: as §1
In the next data set the test system is Streptococcus pyogenes. Kind of data set: Tested for minimum inhibitory concentration against Streptococcus pyogenes G-36. The format is functional. In a few lines: as §1
The next data set relates to Pseudomonas aeruginosa. Kind of data set: Tested for minimum inhibitory concentration against Pseudomonas aeruginosa 32121. The format is functional. In a few lines:
as §1

The next data set has as its system Enterococcus faecalis. The data set is described as follows: Tested for minimum inhibitory concentration against Enterococcus faecalis ATCC 19433. In kind it is functional. In a few lines: as §1
The test system of data set [5] is Staphylococcus aureus. Kind of data set: Tested for minimum inhibitory concentration against Staphylococcus aureus 209P. The format is functional. In a few lines:
as §1

The nature of data set [6]: Partition coefficient of the compound. As to conditions: CHCl3-0.1 M phosphate buffer (pH 7.4). The format is ADME. The gist of the method: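 Shake-flask distribution between CHCl3 and 0.1 M sodium phosphate buffer pH 7.4, each phase presaturated with the other. About 1–2 mg sample dissolved in the aqueous phase and its UV maximum absorbance recorded. Equal 10 mL volumes shaken 30 min at room temperature, then left 1 h to separate. Aqueous-layer UV maximum re-read. P' calculated as a ratio of the absorbance readings.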

For data set [7], the system named is Escherichia coli. The data set is described as follows: Tested for minimum inhibitory concentration against Escherichia coli KL-16. In kind it is functional. The gist of the method: as §1
For data set [8], the system named is Enterobacter cloacae. Described as §2. The format is functional. The source holds these as a separate data set.
Data set [9] concerns Escherichia coli. The data set is described as follows: Tested for minimum inhibitory concentration against Escherichia coli KL16. In kind it is functional. The gist of the method: as §1
In data set [10] the test system is Escherichia coli. Kind of data set: Dose required to inhibit DNA gyrase in Escherichia coli. The format is functional. The settings on record: read-out: ID50 (the source's name).
[11] abbreviates: Escherichia coli, read-out: MIC.
Setting [12] is: Klebsiella pneumoniae, read-out: MIC.
The mark [13] stands for this setting: Pseudomonas aeruginosa, read-out: MIC.
Setting [14] is: Staphylococcus aureus, read-out: MIC.

Converted amounts (≈) assume the structure as drawn.

The MIC is the lowest concentration that inhibits growth of the organism. For the compound `O=C(O)c1cn(C2CC2F)c2cc(N3CCNCC3)c(F)cc2c1=O` (stereo in doubt; 24), the MIC is at most 0.05 µg/mL in the data set with Escherichia coli [1] (setting [11]); at most 0.05 µg/mL in the data set with Enterobacter cloacae [2]; at most 0.05 µg/mL in the data set with Klebsiella pneumoniae (setting [12]); 0.1 µg/mL (≈ 0.286 µM) against Staphylococcus aureus [3]; 0.2 µg/mL (≈ 0.573 µM) in data set [4]; at most 0.05 µg/mL in the data set on Proteus vulgaris. Besides, the MIC is 1.56 µg/mL (≈ 4.47 µM) against Streptococcus pyogenes, at most 0.05 µg/mL in the data set on Pseudomonas aeruginosa (setting [13]), 1.56 µg/mL (≈ 4.47 µM) in the data set on Enterococcus faecalis and 0.1 µg/mL (≈ 0.286 µM) against Staphylococcus aureus [5]. Further, in [6], the “P'” value worked out at 0.16.

As to `CN1CCN(c2cc3c(cc2F)c(=O)c(C(=O)O)cn3[C@@H]2C[C@@H]2F)CC1` (stereo in doubt; 38), the MIC entry was “<=0.05 ug ml-1” in the data set with Klebsiella pneumoniae, 0.025 µg/mL (≈ 0.0688 µM) against Escherichia coli [7], 0.2 µg/mL (≈ 0.55 µM) in data set [4] and 0.1 µg/mL (≈ 0.275 µM) against Pseudomonas aeruginosa. For the same compound, the “P'” value in data set [6] was found to be 7.3.

Take `CN1CCN(c2cc3c(cc2F)c(=O)c(C(=O)O)cn3C2CC2F)CC1` (stereo in doubt; 26): the MIC was at most 0.05 µg/mL against Escherichia coli [1]; at most 0.05 µg/mL against Enterobacter cloacae [8]; “<=0.05 ug ml-1” against Klebsiella pneumoniae; “<=0.05 ug ml-1” in the data set with Staphylococcus aureus [3]; 0.05 µg/mL (≈ 0.138 µM) in the data set on Escherichia coli [7] (setting [11]); 0.1 µg/mL (≈ 0.275 µM) in data set [4]. For the same compound, the MIC was at most 0.05 µg/mL with Proteus vulgaris; 1.56 µg/mL (≈ 4.29 µM) against Streptococcus pyogenes; 0.2 µg/mL (≈ 0.55 µM) with Pseudomonas aeruginosa (setting [13]); 0.78 µg/mL (≈ 2.15 µM) in the data set with Enterococcus faecalis; 0.1 µg/mL (≈ 0.275 µM) against Staphylococcus aureus [5]. In data set [6], the “P'” value was 7.

With `CN1CCN(c2cc3c(cc2F)c(=O)c(C(=O)O)cn3[C@@H]2C[C@@H]2F)CC1` (stereo in doubt; 39), the MIC is at most 0.05 µg/mL against Escherichia coli [1]; at most 0.05 µg/mL against Enterobacter cloacae [8]; 0.1 µg/mL (≈ 0.275 µM) with Klebsiella pneumoniae (setting [12]); at most 0.05 µg/mL in the data set on Staphylococcus aureus [3] (setting [14]); 0.05 µg/mL (≈ 0.138 µM) with Escherichia coli [7] (setting [11]); 0.2 µg/mL (≈ 0.55 µM) in data set [4] (Staphylococcus epidermidis, read-out: MIC). Also, the MIC was at most 0.05 µg/mL in the data set on Proteus vulgaris; 1.56 µg/mL (≈ 4.29 µM) in the data set on Streptococcus pyogenes (Streptococcus pyogenes, read-out: MIC); 0.2 µg/mL (≈ 0.55 µM) in the data set on Pseudomonas aeruginosa (setting [13]); 0.78 µg/mL (≈ 2.15 µM) with Enterococcus faecalis (Enterococcus faecalis, ATCC 19433, read-out: MIC); 0.1 µg/mL (≈ 0.275 µM) with Staphylococcus aureus [5] (setting [14]). Also, in [6], the “P'” value stood at 7.

`CN1CCN(c2cc3c(cc2F)c(=O)c(C(=O)O)cn3C2CC2)CC1` gave an MIC against Escherichia coli [9] of 0.05 µg/mL (≈ 0.145 µM). Also, in the data set on Escherichia coli [10], the IC50 turned out to be 0.47 µg/mL (≈ 1.36 µM). The “P'” value in [6] was determined as 20.
